Series [1] can be described thus: Cytotoxicity against human HepG2 cells. The series is classed as cell-based. As to conditions: read-out: TC50 (the source's name).
The next series relates to Trypanosoma cruzi. As to the kind of experiment: Antitrypanosomal activity against Trypanosoma cruzi Tulahuen intracellular amastigote harboring beta-galactosidase infected in mouse NIH/3T3 cells after 96 hrs by CPRG reagent based assay. As to conditions: NIH3T3, 96 h. The series is classed as functional, organism-based.
Series [2] is described as follows: Selectivity index, ratio of TC50 for human HepG2 cells to EC50 for Trypanosoma brucei brucei 427. The series is classed as toxicity. Conditions: read-out: Selectivity Index.
A short description of series [3]: Selectivity ratio of EC50 for antimalarial activity against Plasmodium falciparum C235 trophozoites to EC50 for atimalarial activity against Plasmodium falciparum D6 trophozoites. The series is classed as functional.
Series [4] concerns Trypanosoma brucei brucei. Description: Antitrypanosomal activity against Trypanosoma brucei brucei 427 at 5 uM after 48 hrs by presto blue dye based fluorescence assay relative to control. The series is classed as functional. A digest of the protocol:
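Single-concentration screen of bloodstream T. brucei cultures at 5 μM, 5 × 10^4 cells/mL; percent proliferation inhibition recorded.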

The nature of series [5]: Selectivity index, ratio of TC50 for mouse NIH/3T3 cells to EC50 for Trypanosoma cruzi Tulahuen intracellular amastigote harboring beta-galactosidase. The series is classed as toxicity, cell-based. Conditions: read-out: Selectivity Index. The gist of the method: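 NIH 3T3 cells, the host line for intracellular T. cruzi amastigote culture, tested for toxicity. Selectivity = NIH3T3 TC50 / T. cruzi EC50.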

Series [6] concerns Trypanosoma brucei brucei. As to the kind of experiment: Antitrypanosomal activity against Trypanosoma brucei brucei 427 after 48 hrs by presto blue dye based fluorescence assay. The series is classed as functional, organism-based. Conditions: Trypanosoma brucei, 427, 48 h.
The test system of the next series is Leishmania major. Description: Antileishmanial activity against Leishmania major intracellular amastigotes harboring luciferase infected in mouse RAW264.7 cells after 96 hrs by luminescence assay. The series is classed as functional, organism-based. As to conditions: RAW264.7, 96 h. The gist of the method:
(§1)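 L. major amastigotes screened in duplicate or quadruplicate. Selectivity derived as HepG2 TC50 / L. major EC50.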

Series [7] can be described thus: Selectivity ratio of EC50 for antimalarial activity against Plasmodium falciparum W2 trophozoites to EC50 for atimalarial activity against Plasmodium falciparum D6 trophozoites. The series is classed as functional.
In a further series the test system is Plasmodium falciparum. As to the kind of experiment: Antimalarial activity against Plasmodium falciparum D6 trophozoites after 72 hrs by SYBR Green I dye-based fluorescence assay. The series is classed as functional, organism-based. Conditions: D6, 72 h. A digest of the protocol: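 P. falciparum D6 strain; compounds run in duplicate or quadruplicate; EC50 determined from dose-response.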

A short description of series [8]: Selectivity index, ratio of TC50 for human HepG2 cells to EC50 for Plasmodium falciparum D6 trophozoites. Conditions: read-out: Selectivity Index. The series is classed as toxicity. The gist of the method:
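P. falciparum D6 screened in duplicate or quadruplicate. Selectivity = HepG2 TC50 / P. falciparum EC50.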

Series [9] in a line: Cytotoxicity against mouse NIH/3T3 cells. The series is classed as cell-based, NIH3T3. As to conditions: read-out: TC50 (the source's name).
Series [10] in a line: Selectivity index, ratio of TC50 for human HepG2 cells to EC50 for Leishmania major intracellular amastigotes harboring luciferase infected in mouse RAW264.7 cells. The series is classed as toxicity, cell-based. As to conditions: read-out: Selectivity Index. The gist of the method:
as §1

The subject of series [11] is Trypanosoma brucei. Description: Antiparasitic activity against Trypanosoma brucei. The series is classed as functional, organism-based.
For series [12], the system named is Trypanosoma brucei. As to the kind of experiment: Antitrypanosomal activity against Trypanosoma brucei Lister 427 assessed as increase in fraction of trypanosomes containing one 2K2N at 9.5 uM after 3 hrs by mCLING/DAPI staining based fluorescence microsocpic method. The series is classed as functional, organism-based. A digest of the protocol: (§2)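 Mid-log bloodstream T. brucei (5 × 10^5 cells/mL) exposed to compound or DMSO for 3 h, fixed, stained with mCLING plus DAPI for kinetoplast and nuclear DNA; kinetoplasts and nuclei per cell counted by fluorescence microscopy (n >120 cells); mean percentages over three biological replicates; distribution compared by Pearson χ2.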

Series [13] relates to Trypanosoma brucei. As to the kind of experiment: Antitrypanosomal activity against Trypanosoma brucei Lister 427 assessed as reduction in fraction of trypanosomes containing one kinetoplast at 9.5 uM after 3 hrs by mCLING/DAPI staining based fluorescence microsocpic method. The series is classed as functional, organism-based. The gist of the method:
as §2

Series [14] has as its system Trypanosoma brucei. Description: Antitrypanosomal activity against Trypanosoma brucei Lister 427 infected in Swiss Webster mouse assessed as mouse survival at 130 mg/kg, po via gavage once daily for 10 days starting from 24 hrs post infection (reference value: 5 day). The series is classed as functional. The gist of the method:
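Mice, four per group, infected with 10^5 T. brucei Lister427 on day 0. From 24 h, oral gavage at 130 mg/kg once daily for 10 days in 10% NMP/90% PEG; controls received vehicle only. Parasitemia followed through and after dosing. Survival compared by chi-square analysis of Kaplan–Meier data.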

Series [15] deals with Mus musculus. As to the kind of experiment: Time at which plasma concentration stays above in vitro antitrypanosomal EC50 in Swiss Webster mouse at 130 mg/kg, po by LC-MS/MS analysis. The series is classed as ADME, organism-based. Conditions: in vivo.
Series [16] concerns Trypanosoma brucei. Description: Antitrypanosomal activity against Trypanosoma brucei Lister 427 assessed as reduction in fraction of trypanosomes containing one nucleus at 9.5 uM after 3 hrs by mCLING/DAPI staining based fluorescence microsocpic method. The series is classed as functional, organism-based. The gist of the method: as §2
In series [17] the test system is Mus musculus. As to the kind of experiment: Toxicity in Swiss Webster mouse infected with Trypanosoma brucei Lister 427 at 130 mg/kg, po via gavage once daily for 10 days starting from 24 hrs post infection. The series is classed as organism-based. Conditions: in vivo. The gist of the method:
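Infected mice (four per group; 10^5 T. brucei Lister427) dosed orally 130 mg/kg once daily for 10 days from 24 h post-infection, vehicle 10% NMP/90% PEG; observed for signs of toxicity.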

The test system of series [18] is Trypanosoma brucei. Description: Inhibition of transferrin-647 uptake in Trypanosoma brucei Lister 427 at 9.5 uM after 3 hrs by propidium iodide staining based flow cytometry. The series is classed as functional, organism-based. On the technique in general: A flow cytometer gives signals particle by particle.
Series [19] has as its system Trypanosoma brucei. Description: Antitrypanosomal activity against Trypanosoma brucei Lister 427 infected in Swiss Webster mouse assessed as reduction in parasitemia at 130 mg/kg, po via gavage once daily for 10 days starting from 24 hrs post infection by hemocytometric method. The series is classed as functional, organism-based. A digest of the protocol:
(§3)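 Mice, four per group, infected with 10^5 T. brucei Lister427 (day 0); from 24 h, 130 mg/kg by oral gavage once daily for 10 days in 10% NMP/90% PEG; controls received vehicle; parasitemia followed over time after infection; mean parasitemia compared by Student's t test.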

Series [20] concerns Trypanosoma brucei. As to the kind of experiment: Antitrypanosomal activity against Trypanosoma brucei Lister 427 assessed as increase in fraction of trypanosomes containing one 2K1N at 9.5 uM after 3 hrs by mCLING/DAPI staining based fluorescence microsocpic method. The series is classed as functional, organism-based. A digest of the protocol:
as §2

The subject of series [21] is Trypanosoma brucei. As to the kind of experiment: Antitrypanosomal activity against Trypanosoma brucei Lister 427 infected in Swiss Webster mouse assessed as reduction in parasitemia at 130 mg/kg, po via gavage once daily for 10 days starting from 24 hrs post infection measured on day 13 by hemocytometric method. The series is classed as functional, organism-based. A digest of the protocol:
as §3

The text below walks through data of ChEMBL document CHEMBL4266004, “Series of Alkynyl-Substituted Thienopyrimidines as Inhibitors of Protozoan Parasite Proliferation” (ACS Med Chem Lett, 2018).

The EC50 is the midpoint of the concentration-response curve.

Activity calls are given as the source filed them. The rule behind the calls is not given here.

As for `CN1CCN(CC#Cc2cc3c(Nc4ccc(OCc5cccc(F)c5)c(Cl)c4)ncnc3s2)CC1`, the figures for the CC50 in [1] and in [9] were 15000 nM and 6700 nM, respectively. For the same molecule, the EC50 with Trypanosoma cruzi is 3500 nM; in [6], 1000 nM; with Leishmania major, 8100 nM; with Plasmodium falciparum, 260 nM. Besides, the selectivity ratio in [2] was 15; in series [5], 1.9; in series [8] it was 58; in series [10] it was 1.9. Also, the Ratio EC50 in series [3] and in series [7] was under 3 each time. In addition, the Activity in [4] is over 75%.

Take `CS(=O)(=O)CCNCc1ccc(-c2ccc3ncnc(Nc4ccc(OCc5cccc(F)c5)c(Cl)c4)c3c2)o1` [LAPATINIB]: in the series on Trypanosoma brucei [11], the EC50 was in the range of 1400 to 1500 nM.

Regarding `CCCN(CC#Cc1cc2c(Nc3ccc(OCc4cccc(F)c4)c(Cl)c3)ncnc2s1)CCC`, the results for the CC50 in [1] and in [9] were 17000 nM and 2200 nM, respectively. The EC50 amounted to 1700 nM with Trypanosoma cruzi, 1400 nM with Leishmania major and 800 nM in the series with Plasmodium falciparum. For the same molecule, the Ratio EC50 in series [3] and in [7] was under 3 throughout. This molecule had an Activity in series [4] of 0%. Further, the values for the selectivity ratio in series [5], in series [8] and in series [10] were 1.3, 21 and 12, respectively.

In the case of `Fc1cccc(COc2ccc(Nc3ncnc4sc(C#CCN5CCNCC5)cc34)cc2Cl)c1`, the CC50 in [1] worked out at 7700 nM; in [9], 3900 nM. Moreover, the EC50 with Trypanosoma cruzi came to 610 nM; in series [6], 1900 nM; in the series on Leishmania major, 9100 nM; with Plasmodium falciparum it was 380 nM. Besides, the selectivity ratio was found to be 4.1 in series [2], 6.4 in series [5], 20 in series [8] and 0.85 in [10]. The Ratio EC50 in [3] and in series [7] was under 3 each time. For the same molecule, the Activity in [4] is over 75%.

Regarding `Fc1cccc(COc2ccc(Nc3ncnc4cc(C#C[C@@H]5CCCN5)sc34)cc2Cl)c1`, the CC50 in series [1] came to 9600 nM; in [9], 10000 nM. The EC50 is 3700 nM in the series on Trypanosoma cruzi, 220 nM in series [6], 4200 nM in the series on Leishmania major and 940 nM with Plasmodium falciparum. Moreover, the selectivity ratio stood at 44 in series [2], 2.7 in series [5], 10 in [8] and 2.3 in [10]. The Ratio EC50 in series [3] and in series [7] was under 3 each time. The molecule further showed an Activity in [4] of over 75%.

With `Fc1cccc(COc2ccc(Nc3ncnc4sc(C#CCN5CCCC5)cc34)cc2Cl)c1`, the CC50 in [1] was over 30000 nM. For the same molecule, the Ratio EC50 in series [3] and in [7] was under 3 in each case. Moreover, in [4], the Activity is recorded as over 75%. For the same molecule, the results for the concentration giving a half-maximal response (EC50) (in series [6]; with Leishmania major; in the series with Plasmodium falciparum) were over 2500 nM, 4300 nM and 140 nM, respectively. The results for the selectivity ratio in [8] and in series [10] were over 214 and over 7, respectively.

Turning to `Fc1cccc(COc2ccc(Nc3ncnc4cc(C#C[C@H]5CCCN5)sc34)cc2Cl)c1`, the result in the series on Trypanosoma brucei [12], in the series with Trypanosoma brucei [13], in the series on Trypanosoma brucei [16], in the series on Trypanosoma brucei [19] and in the series with Trypanosoma brucei [20] was Active. For the same molecule, in the series with Trypanosoma brucei [14], the Survival turned out to be 7.5 days. Also, in the series with Mus musculus [15], the Time entry is on record as “<= 4 hr”. The concentration for a half-maximal effect (EC50) in series [6] is 260 nM. In addition, in the series on Mus musculus [17], the Activity result is “Non-Toxic”. Further, the inhibition result in the series with Trypanosoma brucei [18] is “inactive”. In addition, the outcome with Trypanosoma brucei [21] was inactive.

With `CN1CCN(CC#Cc2cc3ncnc(Nc4ccc(OCc5cccc(F)c5)c(Cl)c4)c3s2)CC1`, the figures for the CC50 in series [1] and in series [9] were 11000 nM and 4800 nM, respectively. Besides, the EC50 in the series on Trypanosoma cruzi was 2100 nM; in series [6], 2500 nM; in the series with Leishmania major it was over 15000 nM; in the series on Plasmodium falciparum, 640 nM. In addition, the values for the selectivity ratio in [2], in series [5] and in [8] were 4.3, 2.3 and 17, respectively. The Ratio EC50 in [3] and in series [7] was under 3 each time. For the same molecule, in series [4], the Activity is listed as over 75%.

In the case of `CN1CCN(CC#Cc2ccc3ncnc(Nc4ccc(OCc5cccc(F)c5)c(Cl)c4)c3c2)CC1`, the CC50 in series [1] was 8200 nM; in series [9], 7200 nM. In addition, the half-maximal effective concentration (EC50) with Trypanosoma cruzi was 2500 nM; in series [6] it was 1000 nM; with Leishmania major, 10000 nM; in the series with Plasmodium falciparum, 160 nM. Moreover, the selectivity ratio in series [2] is 8.2; in series [5], 2.9; in series [8] it was 51; in series [10], 0.8. Further, the Ratio EC50 in series [3] and in [7] was under 3 throughout. This molecule also showed an Activity in [4] of over 75%.
